Hits are enriched below; roughly 9.5% of the tested compounds scored in any of these assays.
mHtt clearance = clearance of mutant huntingtin inclusions, primary screen, imaging, HeLa Exon1htt(103Q)mCFP, confocal imaging. inhibition, % at 1.5 µM. 47,000 tested, 0.42% active. aggregate imaging; zero = plate's median compound well. AID 853, 2007;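 active means inhibition of aggregate fluorescence above about 70%, also judged a hit by eye on the cell image, limit read from the data, passing the limit was not always enough; inconclusive means no rule stated for this call; inactive means not judged a hit on image review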;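 further: cells exposed to compound for three days before fixation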
M1 ag = M1 muscarinic receptor agonists, primary screen, CHO-M1 cells, Fluo-4 calcium, agonist mode; Muscarinic acetylcholine receptor M1; Fluo-4 calcium fluorescence; stronger effect = higher value; B-score at 10 µM; 64,000 tested, 3% active;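 active means fluorescence rise, raw or as B-score row- and column-corrected plate score, outside the 99.7% band of its plate's samples, either direction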
Jurkat viability = cytotoxicity toward Jurkat T cells, primary screen, cytotoxicity control, cell-based, Jurkat E6.1, 60K MLSMR library; Jurkat E6.1 viability, ATP luminescence, 48 h; inhibition, % at 4 µM; 56,000 tested, 1.2% active;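 active means inhibition above the mean inhibition of all tested compounds plus 3 SD, cut at about 28% in these data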
M1 antag = antagonists of rat M1 muscarinic receptor | CHO-M1 cells, Fluo-4 calcium, ACh EC80 antagonist mode; stronger effect = lower value | B-score at 10 µM | 64,000 tested, 3.4% active | AID 628, 2007;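 active means calcium fluorescence response, raw or row-and-column corrected B-score, differing from the plate sample mean either way at a set confidence level, mostly lower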
Target sequence (P08482 whole entry, looked up): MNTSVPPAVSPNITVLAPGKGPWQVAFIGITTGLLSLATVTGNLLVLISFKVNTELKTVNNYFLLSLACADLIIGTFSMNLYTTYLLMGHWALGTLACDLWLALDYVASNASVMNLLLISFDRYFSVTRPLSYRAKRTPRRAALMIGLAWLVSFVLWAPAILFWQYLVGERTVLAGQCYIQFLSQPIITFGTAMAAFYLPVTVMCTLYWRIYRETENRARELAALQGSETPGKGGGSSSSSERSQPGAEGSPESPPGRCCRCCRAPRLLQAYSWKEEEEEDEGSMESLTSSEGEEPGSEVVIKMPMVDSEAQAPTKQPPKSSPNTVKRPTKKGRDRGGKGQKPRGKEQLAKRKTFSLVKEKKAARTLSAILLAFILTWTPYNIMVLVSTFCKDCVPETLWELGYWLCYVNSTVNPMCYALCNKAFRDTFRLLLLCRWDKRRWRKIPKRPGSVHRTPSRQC
HEK293 NFkB inh = inhibitors of PMA/ionomycin-induced NF-kB reporter, primary screen, antigen receptor NF-kB inhibitor project, cell-based, HEK-293 luciferase reporter, luminescence. HEK-293 NF-kB luciferase reporter. inhibition, % at 3 µM. AID 465, 2006. 62,000 tested, 0.21% active;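 active means inhibition above the mean of all tested compounds plus 3 SD, cut at about 40% in these data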;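 further: 0% = stimulated DMSO wells and 100% = 10 µM reference inhibitor 5653914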
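System – HEK-293 cells with stable firefly luciferase reporter driven by four HIV NF-kB elements · Doses – one dose, 3 µM · Schedule – 1 h compound pre-incubation, 16 h PMA/ionomycin at 37 °C · Technique – luminescence from luciferase substrate reagent · Measure – percent inhibition normalized per plate to DMSO and reference-inhibitor controls · Replicates – tested once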
D1 allo mod = D1 CRE-luciferase signal change, two-sided – cell-based, HEK293 D1, dopamine EC30, D1 allosteric modulator project, primary screen; D(1A) dopamine receptor (Homo sapiens), P21728; AID 641, 2007; dopamine EC30 potentiation; actives deviate in either direction; B-score at 10 µM; 58,000 tested, 5.9% active;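 active means luminescence count or its row- and column-corrected plate score outside the 99.7% band of the plate's sample wells, on either side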
M1 ag confirm = rat M1 muscarinic receptor agonists, confirmation, CHO-M1 cells, Fluo-4 calcium, duplicate retest. 1,700 tested, 19% active. Fluo-4 calcium fluorescence, agonist mode; actives lie on both sides. shares compounds with M1 ag. fluorescence change (max-min) at 10 µM;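 active means fluorescence change differs from the solvent-only DMSO control mean at a set confidence level in both duplicate runs; inconclusive means differs from solvent-only control mean in just one of two runs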;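 further: an EC20 dose of acetylcholine follows compound addition during the same imaging run; raw fluorescence intensity difference in instrument units with no normalization to controls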
M4 ag counter = agonist activity at rat M4 receptor, confirmation, counter-screen for M1 allosteric modulator project, cell-based, agonist mode | shares compounds with M1 ag | 1,700 tested, 9% active | fluorescence change (max-min) at 10 µM | CHO M4/Gqi5 cells, Fluo-4 calcium fluorescence; actives lie on both sides;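 active means fluorescence change differing from the plate's solvent-only control wells at 99.7% confidence in both duplicates, whether higher or lower; inconclusive means differs from solvent controls in only one of two duplicates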
* = called active by the depositor; ? = inconclusive; · = no result shown.

SMILES	mHtt clearance	M1 ag	Jurkat viability	M1 antag	HEK293 NFkB inh	D1 allo mod	M1 ag confirm	M4 ag counter
CC(C)OC(=O)c1cccnc1SCc1cc(=O)n2ccccc2n1	-29	0.06	6	-0.016	0	3.7	·	·
O=C(c1ccco1)N1CCN(C(c2ccccc2Cl)c2nnnn2Cc2cccs2)CC1 (centres undefined)	45	0.2	2	-1.1	22	-1.7	·	·
Nc1ncnc(Nc2cccc(C(F)(F)F)c2)n1	10	·	·	·	·	·	·	·
Cc1cccc(C)c1OCC(=O)Nc1cccc(NC(=O)c2ccco2)c1	11	-0.11	2	0.58	20	-0.38	·	·
O=C(Nc1cccc2nsnc12)C1CC(=O)N(c2ccccc2)C1 (centres undefined)	29	-2.7*	7	0.015	4	-0.13	?	?
CC(=O)N1CCN(c2ccc(NC(=O)c3ccc(C(C)(C)C)cc3)cc2)CC1	·	2.5*	·	-0.6	0	-1.5	-2.8	-24
O=C(O)c1ccccc1NCN1C(=O)C2CC=C(Cl)CC2C1=O (centres undefined)	-21	-2.2*	-1	-0.34	5	0.042	-26*	?
Cc1ccc(CNC(=O)c2cc3c(=O)n4ccccc4nc3n(CC3CCCO3)c2=N)cc1 (centres undefined)	·	5.2*	·	-0.21	·	·	22	-15
CCOC(=O)N1CCC(NCCNC(=O)c2cccs2)CC1	-29	28*	·	-2.6*	8	0.41	256*	?
CC(C)(C)NC(=O)COC(=O)Cc1ccc(Cl)cc1	14	0.025	·	-0.039	14	0.43	·	·
OCc1nc2ccccc2n1CCCOc1ccc(Br)cc1	2	1.2	4	0.031	7	-0.76	·	·
CC1(C)CC(=O)C=C(Nc2ccccc2NC(=O)c2cnccn2)C1	·	21*	·	-1.8*	10	·	-13	-23
CC1(C(=O)O)CCC(C(=O)N2CCOCC2)C1(C)C (centres undefined)	-21	-0.95	-5	-0.5	4	0.13	·	·
Cc1cc(S(=O)(=O)N2CCN(Cc3ccc4c(c3)OCO4)CC2)cc(C)c1N1CCCC1=O	·	3.3*	2	0.85	11	-4.6*	-18	-40
COc1ccc(CCNC(=O)CSc2nnc(CNc3ccc(Cl)cc3)o2)cc1OC	-65	-2.2*	7	0.015	4	0.053	-15	-64
CC(=O)C(Sc1nc(-c2ccco2)nc2c1c(=O)n(C)c(=O)n2C)C(=O)N(C)C (centres undefined)	·	0.31	-6	0.22	15	0.68	·	·
O=C(Cc1nc2ccccc2s1)c1ccc(O)cc1O	13	-1.8*	6	0.24	-6	-2.9	4.5	4.1
O=C(CSc1nnnn1C1CC2CCC1C2)Nc1ccnc2ccccc12 (centres undefined)	·	19*	100*	-2.1*	58*	-2.3	12	-1.3
Cc1nc(C)c(C(=O)C2=C(O)C(=O)N(CCN(C)C)C2c2ccccc2)s1 (centres undefined)	47	-1.4	1	0.33	4	·	·	·
O=S(=O)(Nc1ncccc1O)c1ccc(Cl)cc1	36	-0.62	7	0.059	2	0.071	·	·
Cc1nn(-c2ccccc2)c(C)c1C(=O)OCC(=O)c1c(N)n(CC(C)C)c(=O)n(C)c1=O	·	4.1*	38*	-1.2	17	-1.2	-6.6	-53
N#C/C(=C/c1ccc(N2CCCCCC2)o1)c1ccc(F)cc1	·	31*	99*	0.87	1	0.037	-2.8	?
CC1(C)Cc2c(C#N)c(SCC(=O)c3ccccc3)nc(N3CCOCC3)c2CO1	·	6.7*	0	-0.6	1	-3.3*	-18	?
COC(=O)CSC1=C(C#N)C(c2ccsc2)CC(=O)N1 (centres undefined)	41	·	·	·	·	·	·	·
CN(C)CCOc1ccccc1C(C)(C)C	-13	·	·	·	·	·	·	·
SMILES	mHtt clearance	M1 ag	Jurkat viability	M1 antag	HEK293 NFkB inh	D1 allo mod	M1 ag confirm	M4 ag counter
CCOC(=O)c1ccc(-n2nc(C(F)(F)F)c3c(C)cc(=O)oc32)cc1	56	·	·	·	·	·	·	·
O=C(O)C1CSC(CCc2ccccc2)N1 (centres undefined)	·	1.6	·	0.82	·	·	·	·
CC1=C(C#N)C(=O)OC(C)(C)C1	-34	15*	·	-1.2	·	·	39	33
CCc1ccc(NC(=O)c2onc(C)c2Cl)cc1	3	·	·	·	·	·	·	·
C=CCOC(=O)c1[nH]c2c(c1C)C(=O)CC(c1cc(OC)c(OC)c(OC)c1)C2 (centres undefined)	·	3.3*	43*	0.16	17	-3.2*	-12	-33
CCOC(=O)c1c(C)[nH]c(C(=O)CN2C(=O)NC(CC)(c3ccccc3)C2=O)c1C (centres undefined)	-43	4.7*	-2	-0.31	10	-0.51	-13	-13
CCn1c(SCC(=O)Nc2nc3ccccc3s2)nc2c(c1=O)SC(C)C2 (centres undefined)	·	2.3*	11	-1.1	22	-0.7	?	-70
Cc1oc2c(CN3CCOCC3)c(O)ccc2c(=O)c1-c1ccccc1	-66	0.64	6	0.19	-4	·	·	·
COc1ccc(NC(=O)N(Cc2cc3cc(OC)ccc3[nH]c2=O)CC2CCCO2)cc1 (centres undefined)	·	4*	6	-0.44	11	-0.94	?	-74*
CCOC(=O)NC(=O)COC(=O)Cc1cc(OC)c(OC)c(OC)c1	36	0.38	1	1.1	-8	-0.63	·	·
Cc1nc2ccc(NC(=O)c3ccc(F)c(S(=O)(=O)N4CCOCC4)c3)cc2s1	-27	·	·	·	·	·	·	·
CCc1cc2cccc(C)c2nc1SCC(=O)N1CCN(C(=O)c2ccco2)CC1	·	2.5*	1	-0.11	29	1.4	-2.2	-3.5
CCCNC(=O)CSc1nnc(C)s1	7	·	·	·	·	·	·	·
CCOC1(C(F)(F)F)NC(=O)N(Cc2ccc(OC)cc2)C1=O (centres undefined)	54	-0.037	-3	-0.4	7	0.035	·	·
CC1Oc2ccccc2N(Cc2ccccc2Cl)C1=O (centres undefined)	·	0.76	-9	0.00089	8	·	·	·
O=C(CSc1nnnn1C1CCCC1)N1CCCc2ccccc21	·	0.00027	-11	-0.37	4	0.67	·	·
